Assay results reported in ChEMBL document CHEMBL1121429, “Soft drugs. 1. Labile quaternary ammonium salts as soft antimicrobials” (J Med Chem, 1980).

How the values were obtained:
[1] = system: Pseudomonas aeruginosa; assay: Sterilization time for contact germicidal efficiency (CGE) of salt was tested against at Pseudomonas aeruginosa at pH 7.0, concentration 1031 ppm; format: functional, organism-based
[2] = system: Pseudomonas aeruginosa; assay: Sterilization time for contact germicidal efficiency (CGE) of salt was tested against at Pseudomonas aeruginosa at pH 6.0, concentration 1007 ppm; format: functional, organism-based
[3] = system: Pseudomonas aeruginosa; assay: Sterilization time for contact germicidal efficiency (CGE) of salt was tested against at Pseudomonas aeruginosa at pH 8.0, concentration 1042 ppm; format: functional, organism-based
[4] = system: Staphylococcus aureus; assay: Sterilization time for contact germicidal efficiency (CGE) of salt was tested against Staphylococcus aureus at pH 7.0, concentration 1031 ppm; format: functional, organism-based
[5] = system: Streptococcus pyogenes; assay: Sterilization time for contact germicidal efficiency (CGE) of salt was tested against at Streptococcus pyogenes at pH 6.0, concentration 1007 ppm; format: functional, organism-based
[6] = system: Staphylococcus aureus; assay: Minimum inhibitory concentration of salt was tested against Staphylococcus aureus aureus at 0.1 M NaH2PO4 adjusted to pH 7.0; format: functional
Outline: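 Bacteria grown 18-20 h at 37 °C in tryptose phosphate broth, adjusted to OD650 0.01, then diluted into double-strength medium to about 2 × 10^5 viable organisms/mL. Compound in 0.1 M NaH2PO4 pH 7.0 was serially twofold diluted into sterile water and added 1:1 to the cultures. MIC read after 18-20 h at 37 °C, with viability, sterility and buffer controls.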

[7] = system: Staphylococcus aureus; assay: Sterilization time for contact germicidal efficiency (CGE) of salt was tested against at Staphylococcus aureus at pH 7.0, concentration 1031 ppm; format: functional, organism-based
[8] = system: Staphylococcus aureus; assay: Sterilization time for contact germicidal efficiency (CGE) of salt was tested against at Staphylococcus aureus at pH 8.0, concentration 1042 ppm; format: functional, organism-based
[9] = system: Streptococcus pyogenes; assay: Sterilization time for contact germicidal efficiency (CGE) of salt was tested against at Streptococcus pyogenes at pH 8.0, concentration 1042 ppm; format: functional, organism-based
[10] = system: Staphylococcus aureus; assay: Sterilization time for contact germicidal efficiency (CGE) of salt was tested against at Staphylococcus aureus at pH 6.0, concentration 1007 ppm; format: functional, organism-based
[11] = system: Streptococcus pyogenes; assay: Sterilization time for contact germicidal efficiency (CGE) of salt was tested against at Streptococcus pyogenes at pH 7.0, concentration 1031 ppm; format: functional, organism-based
[12] = system: Bacillus subtilis
[13] = system: Pseudomonas aeruginosa
[14] = system: Streptococcus pyogenes
[15] = system: Salmonella typhimurium
[16] = system: Bacillus subtilis; assay: Minimum inhibitory concentration of salt was tested against Bacillus subtilis at 0.1 M NaH2PO4 adjusted to pH 7.0; format: functional
[17] = system: Pseudomonas aeruginosa; assay: Minimum inhibitory concentration of salt was tested against Pseudomonas aeruginosa at 0.1 M NaH2PO4 adjusted to pH 7.0; format: functional
[18] = system: Pseudomonas aeruginosa; assay: (§1) Sterilization time for contact germicidal efficiency (CGE) of salt was tested against at Pseudomonas aeruginosa at pH 7.0, concentration 1027 ppm; format: functional
Outline: (§2)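 Test solutions of the quaternary salt in buffer stood 30 min at room temperature. 0.2 mL of overnight broth culture was added to 5 mL of solution. Inocula: S. aureus ATCC 6538 6-8 × 10^6 cfu/mL, P. aeruginosa ATCC 9027 12-13 × 10^6/mL, S. pyogenes ATCC 19615 5 × 10^6 cfu/mL. At 0.5-30 min intervals a loop was subcultured into nutrient broth and incubated 7 days at 37 °C. Sterilization time is the first interval giving no growth.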

[19] = system: Pseudomonas aeruginosa; assay: as §1; format: functional; outline: as §2; remark: listed apart in the source
[20] = system: Pseudomonas aeruginosa; assay: Sterilization time for contact germicidal efficiency (CGE) of salt was tested against at Pseudomonas aeruginosa at pH 6.0, concentration 1016 ppm; format: functional; outline: as §2
[21] = system: Pseudomonas aeruginosa; assay: Sterilization time for contact germicidal efficiency (CGE) of salt was tested against at Pseudomonas aeruginosa at pH 8.0, concentration 1022 ppm; format: functional
Outline: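 Pseudomonas aeruginosa ATCC 9027 overnight broth culture (12-13 × 10^6 organisms/mL); 0.2 mL added to 5 mL buffered salt solution held 30 min at room temperature. At intervals from 0.5 to 30 min, a 3-mm loop was subcultured into nutrient broth and incubated at 37 °C for 7 days. Sterilization time is the shortest interval whose subculture gave no growth.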

[22] = system: Staphylococcus aureus; assay: Sterilization time for contact germicidal efficiency (CGE) of salt was tested against Staphylococcus aureus at pH 7.0 in horse serum at contact time=0 min; format: functional
Outline: (§3)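 S. aureus ATCC 6538 CGE screen with solutions in 0.1 M NaH2PO4 pH 7.0 diluted with 10% horse serum in distilled water, adjusted to pH 7 with CO2. Contact times of 0-15 min were used. Overnight culture was added, and loop subcultures taken at 0.5-30 min were grown 7 days at 37 °C in nutrient broth. Sterilization time is the first interval giving no growth.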

[23] = system: Staphylococcus aureus; assay: Sterilization time for contact germicidal efficiency (CGE) of salt was tested against Staphylococcus aureus at pH 7.0 in horse serum at contact time=10 min; format: functional; outline: as §3
[24] = system: Staphylococcus aureus; assay: Sterilization time for contact germicidal efficiency (CGE) of salt was tested against Staphylococcus aureus at pH 7.0 in horse serum at contact time=15 min; format: functional; outline: as §3
[25] = system: Staphylococcus aureus; assay: Sterilization time for contact germicidal efficiency (CGE) of salt was tested against Staphylococcus aureus at pH 7.0 in horse serum at contact time=5 min; format: functional; outline: as §3
[26] = system: Staphylococcus aureus; assay: Sterilization time for contact germicidal efficiency (CGE) of salt was tested against Staphylococcus aureus at pH 7.0 in water diluent; format: functional; outline: as §2
[27] = system: Staphylococcus aureus; assay: Sterilization time for contact germicidal efficiency (CGE) of salt was tested against Staphylococcus aureus at pH 7.0, concentration 1027 ppm; format: functional; outline: as §2
[28] = system: Streptococcus pyogenes; assay: Minimum inhibitory concentration of salt was tested against Streptococcus pyogenes aureus at 0.1 M NaH2PO4 adjusted to pH 7.0; format: functional
[29] = system: Streptococcus pyogenes; assay: Sterilization time for contact germicidal efficiency (CGE) of salt was tested against at Streptococcus pyogenes at pH 6.0, concentration 1016 ppm; format: functional
Outline: (§4)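 Streptococcus pyogenes ATCC 19615 overnight culture, 5 × 10^6 cfu/mL; 0.2 mL into 5 mL test solution of salt in buffer, left 30 min at room temperature beforehand. At timed intervals (0.5 to 30 min), a 3-mm loop was transferred to sterile nutrient broth and incubated at 37 °C for 7 days. Sterilization time is the shortest interval without growth; buffer-only and viability controls were run.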

[30] = system: Staphylococcus aureus; assay: Sterilization time for contact germicidal efficiency (CGE) of salt was tested against at Staphylococcus aureus at pH 6.0, concentration 1016 p.p.m.; format: functional
Outline: (§5)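 Staphylococcus aureus ATCC 6538, overnight broth culture at 6-8 × 10^6 cfu/mL; 0.2 mL inoculated into 5 mL of buffered quaternary salt solution pre-held 30 min at room temperature. Loop subcultures (3 mm) taken at 0.5-30 min intervals into nutrient broth, incubated at 37 °C for 7 days and read daily. The endpoint is the earliest time giving a growth-free subculture.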

[31] = system: Staphylococcus aureus; assay: Sterilization time for contact germicidal efficiency (CGE) of salt was tested against at Staphylococcus aureus at pH 7.0, concentration 1027 ppm; format: functional; outline: as §5
[32] = system: Staphylococcus aureus; assay: Sterilization time for contact germicidal efficiency (CGE) of salt was tested against at Staphylococcus aureus at pH 8.0, concentration 1022 ppm; format: functional; outline: as §5
[33] = system: Streptococcus pyogenes; assay: Sterilization time for contact germicidal efficiency (CGE) of salt was tested against at Streptococcus pyogenes at pH 8.0, concentration 1022 ppm; format: functional; outline: as §4
[34] = system: Streptococcus pyogenes; assay: Sterilization time for contact germicidal efficiency (CGE) of salt was tested against at Streptococcus pyogenes at pH 7.0, concentration 1027 ppm; format: functional; outline: as §4
[35] = system: Salmonella typhimurium; assay: Minimum inhibitory concentration of salt was tested against Salmonella Typhimurium […] at 0.1 M NaH2PO4 adjusted to pH 7.0; format: functional; details: Salmonella enterica
[36] = system: Staphylococcus aureus; assay: Sterilization time for contact germicidal efficiency (CGE) of salt was tested against Staphylococcus aureus at pH 7.0, concentration 254 ppm; format: functional
[37] = system: Streptococcus pyogenes; assay: Sterilization time for contact germicidal efficiency (CGE) of salt was tested against Streptococcus pyogenes at pH 7.0, concentration 254 ppm; format: functional
[38] = system: Pseudomonas aeruginosa; assay: Sterilization time for contact germicidal efficiency (CGE) of salt was tested against Pseudomonas aeruginosa at pH 7.0, concentration 254 ppm; format: functional
[39] = Toxicity of the salt was tested on white swiss male mice after intraperitoneal administration; format: organism-based; details: mouse, in vivo, ip
Outline: (§6)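 Male White Swiss mice (MCR-ICR), 20-23 g, 10-20 per dose. Salt given in isotonic NaCl, pH 7.0 (adjusted with sodium bicarbonate). LD50 with confidence limits was calculated by Litchfield–Wilcoxon.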

[40] = Toxicity of the salt was tested on white swiss male mice after intravenous administration; format: organism-based; details: mouse, in vivo; outline: as §6
[41] = Toxicity of the salt was tested on white swiss male mice after oral administration; format: organism-based; details: mouse, in vivo
Outline: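 Male White Swiss mice (MCR-ICR), 20-23 g, 10-20 per dose, dosed orally. At higher doses the salt was given in 0.8% NaCl brought to pH 5.84 with sodium bicarbonate. LD50 was calculated by Litchfield–Wilcoxon.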

[42] = system: Pseudomonas aeruginosa; assay: Sterilization time for contact germicidal efficiency (CGE) of salt was tested against Pseudomonas aeruginosa at pH 7.0, concentration 610 ppm; format: functional; outline: as §2
[43] = system: Streptococcus pyogenes; assay: Sterilization time for contact germicidal efficiency (CGE) of salt was tested against Streptococcus pyogenes at pH 7.0, concentration 610 ppm; format: functional; outline: as §2
[44] = system: Staphylococcus aureus; assay: Sterilization time for contact germicidal efficiency (CGE) of salt was tested against Staphylococcus aureus at pH 7.0, concentration 610 ppm; format: functional; outline: as §2
[45] = system: Pseudomonas aeruginosa; assay: Sterilization time for contact germicidal efficiency (CGE) of salt was tested against at Pseudomonas aeruginosa at pH 7.0, concentration 1042.1 ppm; format: functional; outline: as §2
[46] = system: Staphylococcus aureus; assay: Sterilization time for contact germicidal efficiency (CGE) of salt was tested against Staphylococcus aureus at pH 7.0, concentration 1042.1 ppm; format: functional; outline: as §2
[47] = system: Streptococcus pyogenes; assay: Sterilization time for contact germicidal efficiency (CGE) of salt was tested against at Streptococcus pyogenes at pH 7.0, concentration 1042.1 ppm; format: functional; outline: as §4
[48] = system: Pseudomonas aeruginosa; assay: Sterilization time for contact germicidal efficiency (CGE) of salt was tested against at Pseudomonas aeruginosa at pH 7.0, concentration 1116.0 ppm; format: functional; outline: as §2
[49] = system: Staphylococcus aureus; assay: Sterilization time for contact germicidal efficiency (CGE) of salt was tested against Staphylococcus aureus at pH 7.0, concentration 1116.0 ppm; format: functional; outline: as §2
[50] = system: Streptococcus pyogenes; assay: Sterilization time for contact germicidal efficiency (CGE) of salt was tested against at Streptococcus pyogenes at pH 7.0, concentration 1116.0 ppm; format: functional; outline: as §4

Hexadecyl-trimethyl-ammonium bromide
TIME [1]: 0.00833 h | TIME [2]: 0.00833 h | TIME [3]: 0.00833 h | TIME [4]: 0.00833 h | TIME [5]: 0.00833 h | MIC [6]: < 2 p.p.m. | TIME [7]: 0.00833 h | TIME [8]: 0.00833 h | TIME [9]: 0.00833 h | TIME [10]: 0.00833 h | TIME [11]: 0.00833 h | MIC [12]: < 2 p.p.m. | MIC [13]: 128 p.p.m. | MIC [14]: < 2 p.p.m. | MIC [15]: 64.3 p.p.m.

CCCCCCCCCCCC(=O)OC[N+]12CCC(CC1)CC2.[Cl-]
MIC [16]: 32.8 µg/mL | MIC [17]: 1050 µg/mL | Time [18]: 0.5 min | Time [19]: 3 min | Time [20]: 0.5 min | Time [21]: 0.5 min | Time [22]: 1 min | Time [23]: 5 min | Time [24]: >30 min | Time [25]: 3 min | Time [26]: 0.5 min | Time [27]: 0.5 min | MIC [28]: 4.1 µg/mL | Time [29]: 0.5 min | MIC [6]: 16.4 µg/mL | Time [30]: 1 min | Time [31]: 0.5 min | Time [32]: 0.5 min | Time [33]: 2 min | Time [34]: 0.5 min | MIC [35]: 262 µg/mL

CCCCCCCCCCCCCCCC(=O)OC[n+]1ccccc1.[Cl-]
MIC [35]: 1070 µg/mL

Cn1ccnc1 [1-METHYLIMIDAZOLE]
Time [36]: >30 min | Time [37]: >30 min | Time [38]: >30 min

CCCCCCCCCCCC(=O)OC[N+]1=CN(C)CC1.[Cl-]
LD50 [39]: 155 mg/kg | LD50 [40]: 75 mg/kg | LD50 [41]: 4110 mg/kg

CCCCCCCCCCCCCCCC(=O)OC[N+]1=CN(C)CC1.[Cl-]
MIC [16]: > 42.4 µg/mL | MIC [17]: > 42.4 µg/mL | MIC [28]: > 42.4 µg/mL | MIC [6]: 1.3 µg/mL | MIC [35]: > 42.4 µg/mL

CCCCCCCCCCCC(=O)O [DODECANOATE]
Time [42]: >30 min | Time [43]: >30 min | Time [44]: >30 min

CCCCCCCCCCCCCC(=O)OC[n+]1ccccc1.[Cl-]
Time [45]: 1 min | Time [46]: 1 min | Time [47]: 0.5 min

CCCCCCCCCCCC(=O)OC[n+]1cccc(C(=O)NCC)c1.[Cl-]
MIC [16]: 32.6 µg/mL | MIC [17]: 1040 µg/mL | Time [48]: 3 min | Time [49]: 0.5 min | MIC [28]: 32.6 µg/mL | MIC [6]: 130 µg/mL | Time [50]: 0.5 min | MIC [35]: 522 µg/mL
